Measurements reported in BindingDB's records for doi:10.1016/j.bmcl.2007.08.013 (Schering-Plough Research Institute, 2007).

How the values were obtained:
[1] = molecular target: T1, Amyloid-beta precursor protein (Homo sapiens, UniProt P05067); assay: Inhibition of gamma-secretase assessed as reduction of membrane A-beta-40 level
Summary of the method: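 Membrane-based γ-secretase assay with Aβ40 as read-out; IC50 in nM, reported as means of two experiments.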

[2] = molecular target: T1, Amyloid-beta precursor protein; assay: Inhibition of gamma-secretase assessed as reduction of cell A-beta-40 level

T1 sequence (P05067 whole entry): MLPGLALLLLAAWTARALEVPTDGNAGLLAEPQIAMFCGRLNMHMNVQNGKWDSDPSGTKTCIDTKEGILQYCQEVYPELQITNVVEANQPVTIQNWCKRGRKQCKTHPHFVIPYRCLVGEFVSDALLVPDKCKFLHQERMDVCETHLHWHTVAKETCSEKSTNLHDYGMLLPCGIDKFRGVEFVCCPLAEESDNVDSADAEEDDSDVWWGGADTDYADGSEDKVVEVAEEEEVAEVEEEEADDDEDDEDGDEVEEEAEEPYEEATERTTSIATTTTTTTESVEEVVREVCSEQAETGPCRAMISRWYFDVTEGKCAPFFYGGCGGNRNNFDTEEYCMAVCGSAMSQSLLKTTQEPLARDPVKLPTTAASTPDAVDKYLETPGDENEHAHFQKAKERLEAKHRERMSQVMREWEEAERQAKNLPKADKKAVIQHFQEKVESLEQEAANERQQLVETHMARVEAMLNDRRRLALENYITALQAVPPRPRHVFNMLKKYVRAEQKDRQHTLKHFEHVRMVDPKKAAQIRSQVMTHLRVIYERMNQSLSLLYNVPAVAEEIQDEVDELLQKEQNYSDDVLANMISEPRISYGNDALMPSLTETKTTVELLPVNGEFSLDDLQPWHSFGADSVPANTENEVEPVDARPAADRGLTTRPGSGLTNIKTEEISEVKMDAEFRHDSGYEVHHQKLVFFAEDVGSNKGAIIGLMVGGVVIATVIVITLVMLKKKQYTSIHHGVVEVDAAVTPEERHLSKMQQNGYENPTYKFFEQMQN

Structure (SMILES)	IC50 [1]	IC50 [2]
CC[C@@H]1CCC[C@H](C2(OC(=O)N3CCC(N4CCCCC4)CC3)CC2)N1S(=O)(=O)c1cc(F)cc(F)c1 [1-((2R,6R)-1-(3,5-difluorophenylsulfonyl)-6-ethylpiperidin-2-yl)cyclopropyl 4-(piperidin-1-yl)piperidine-1-carboxylate]	29 nM	144 nM
CC[C@@H]1CCC[C@H](C2(OC(=O)N3CCC(CCO)(OC)CC3)CC2)N1S(=O)(=O)c1ccc(Cl)cc1 [1-((2R,6R)-1-(4-chlorophenylsulfonyl)-6-ethylpiperidin-2-yl)cyclopropyl 4-(2-hydroxyethyl)-4-methoxypiperidine-1-carboxylate]	9 nM	20 nM
CC[C@@H]1CCC[C@H](C2(OC(=O)N3CCN(C(C)(C)CO)CC3)CC2)N1S(=O)(=O)c1ccc(F)cc1 [1-((2R,6R)-6-ethyl-1-(4-fluorophenylsulfonyl)piperidin-2-yl)cyclopropyl 4-(1-hydroxy-2-methylpropan-2-yl)piperazine-1-carboxylate]	10 nM	25 nM
O=C(OC1([C@H]2CCC[C@@H](c3cc(F)cc(F)c3)N2S(=O)(=O)c2ccc(Cl)cc2)CC1)N1CCC(N2CCCCC2)CC1 [1-((2R,6S)-1-(4-chlorophenylsulfonyl)-6-(3,5-difluorophenyl)piperidin-2-yl)cyclopropyl 4-(piperidin-1-yl)piperidine-1-carboxylate]	0.3 nM	
CC[C@@H]1CCC[C@H](C2(OC(=O)N3CCN(CCO)[C@@H](C)C3)CC2)N1S(=O)(=O)c1ccc(Cl)cc1 [(S)-1-((2R,6R)-1-(4-chlorophenylsulfonyl)-6-ethylpiperidin-2-yl)cyclopropyl 4-(2-hydroxyethyl)-3-methylpiperazine-1-carboxylate]	13 nM	10 nM
